These results are taken from ChEMBL document CHEMBL4043143, “2-N-Arylthiazole inhibitors of Mycobacterium tuberculosis” (Bioorg Med Chem Lett, 2017).

The subject of data set [1] is Mycobacterium tuberculosis. The data set can be described thus: Antitubercular activity against Mycobacterium tuberculosis H37Ra infected in THP-1 macrophages measured after 5 days post infection by luciferase reporter gene assay. The class given is functional. The settings on record: THP-1, 120 h. Put shortly:
(§1)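 Firefly luciferase reporter Mtb infected THP-1 cells. Bacterial growth was read by luminescence five days post-infection, and the value was reported as the 50% inhibitory concentration. The assay medium used glucose and glycerol as the carbon source.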
A general note: In a reporter assay the amount or activity of a reporter protein is the signal.

Data set [2] can be described thus: Metabolic stability in rat liver microsomes assessed as compound remaining at 1 uM measured after 30 mins. In kind it is ADME, microsome. The settings on record: read-out: Stability. In general terms: Microsomes from liver hold many membrane-bound enzymes, among them those of drug oxidation.
The nature of data set [3]: Half life in mouse at 3 mg/kg, po or 1 mg/kg, iv. The class given is ADME, organism-based. The conditions noted are these: in vivo. Put shortly:
(§2)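 Mouse pharmacokinetics after 3 mg/kg oral or 1 mg/kg intravenous dosing. Clearance is in mL/min/kg. AUC is in μg*h/mL, with oral exposure normalised to the actual dose.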

Data set [4] concerns Mus musculus. The data set can be described thus: Dose normalized AUC in mouse at 3 mg/kg, po or 1 mg/kg, iv. The class given is ADME, organism-based. The conditions noted are these: in vivo. Put shortly:
as §2

Data set [5] is described as follows: Clearance in mouse at 1 mg/kg, iv. In kind it is ADME, organism-based. The conditions noted are these: in vivo. Put shortly:
as §2

Data set [6] deals with Mycobacterium tuberculosis. As to the kind of experiment: Antitubercular activity against Mycobacterium tuberculosis H37Rv BSL3 infected in THP-1 macrophages under anaerobic condition after 5 days post infection by luciferase reporter gene assay. The conditions noted are these: H37Rv BSL3, THP-1, 120 h. In kind it is functional.
The subject of data set [7] is Mycobacterium tuberculosis. As to the kind of experiment: Antitubercular activity against Mycobacterium tuberculosis H37Rv BSL3 infected in THP-1 macrophages using middlebrook 7H12 broth media after 5 days post infection by luciferase reporter gene assay. In kind it is functional. The settings on record: H37Rv BSL3, THP-1, 120 h.
For data set [8], the system named is Mycobacterium tuberculosis. As to the kind of experiment: Antitubercular activity against Mycobacterium tuberculosis Erdman BSL3 infected in BALB/c mouse assessed as reduction in colony forming units in lung homogenates at 100 mg/kg administered daily via oral gavage for 5 days per week for 4 weeks. In kind it is functional, organism-based. The conditions noted are these: Mycobacterium tuberculosis str. Erdman = ATCC 35801. Put shortly:
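BALB/c mice were infected intranasally with 10^6 cfu of the Erdman isolate, six mice per group. Dosing was 100 mg/kg daily, 5 days/week, for four weeks. Lung homogenates were plated for cfu. An early-control group was killed at the start of therapy to set the infection load, and a late-control group marked the endpoint and confirmed virulence. Rifampin at 10 mg/kg was the positive control.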

The test system of data set [9] is Mycobacterium tuberculosis. The data set can be described thus: Antitubercular activity against Mycobacterium tuberculosis H37Ra BSL2 infected in THP-1 macrophages after 5 days post infection by luciferase reporter gene assay. In kind it is functional. The settings on record: H37Ra BSL2, THP-1, 120 h. In outline: as §1
The test system of data set [10] is Mycobacterium tuberculosis. The data set can be described thus: Antitubercular activity against Mycobacterium tuberculosis Erdman BSL3 infected in THP-1 macrophages using middlebrook 7H9 broth media after 5 days post infection by luciferase reporter gene assay. The class given is functional, Mycobacterium tuberculosis str. Erdman = ATCC 35801. The settings on record: BSL3, 120 h.

The test system of data set [11] is Mycobacterium tuberculosis. As to the kind of experiment: Antitubercular activity against Mycobacterium tuberculosis H37Ra BSL2 cultured in broth. The class given is functional. In outline: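 BSL2 H37Ra broth assay. MIC was taken as the concentration (μM) giving 70% growth inhibition versus control wells.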
For data set [12], the system named is Mycobacterium tuberculosis. The data set can be described thus: Antitubercular activity against Mycobacterium tuberculosis Erdman BSL3 infected in THP-1 macrophages using middlebrook 7H12 broth media after 5 days post infection by luciferase reporter gene assay. The class given is functional, Mycobacterium tuberculosis str. Erdman = ATCC 35801. The conditions noted are these: BSL3, THP-1, 120 h.

Data set [13] concerns Mycobacterium tuberculosis. The data set can be described thus: Antitubercular activity against Mycobacterium tuberculosis H37Rv BSL3 infected in THP-1 macrophages using middlebrook 7H9 broth media after 5 days post infection by luciferase reporter gene assay. The class given is functional. The settings on record: H37Rv BSL3, THP-1, 120 h.

Values after ≈ are worked out from the molar mass of the structure shown. Active and inactive are the calls of the source. Bounds are passed on as bounds.

For orientation: IC50 means the concentration at which inhibition is half-maximal. Read a high IC50 as weaker potency. As to `Cc1csc(Nc2ccc(OC3CCCC3)cc2)n1`, the IC50 in data set [1] came to 70 nM. Moreover, the remaining at 0.5 h, 1 µM in data set [2] is 10%.
As usually defined, the half-life is the time needed for the level to fall by half in the phase considered. As usually defined, the clearance is the rate of elimination divided by the concentration. As to `CCCCc1ccc(Nc2nc(CC(=O)O)c(C)s2)cc1`, the half-life in [3] is 1.1 h. This molecule displayed an AUC/dose in data set [4] of 4.8 µg·h/mL. In data set [1], the IC50 turned out to be 100 nM. In data set [5], this molecule registered a clearance of 7 mL/min/kg.
Consider `CCCOc1ccc(Nc2nc(C)cs2)cc1`, for which, in data set [1], half-maximal inhibition (IC50) was put at 150 nM. The remaining at 0.5 h, 1 µM in data set [2] came out at 4%.
On the same counts, the results for `Cc1csc(Nc2ccc(C(C)(C)O)cc2)n1` are 60 nM and 12%.
In turn, `Cc1csc(Nc2ccc(C(C)C)cc2)n1` came in with an IC50 in data set [1] of 10 nM. Further, the remaining at 0.5 h, 1 µM in data set [2] was 0%.
On to `CCC(C)c1ccc(Nc2nc(CC(=O)O)cs2)cc1` (racemic), for which the IC50 in data set [6] is 96000 nM; in data set [7], above 100000 nM; in data set [1], 70 nM; in data set [9] it was 70 nM; in data set [12] it was above 100000 nM; in [13], 9400 nM. Also, the half-life in [3] is 2.8 h. Moreover, the AUC/dose in [4] stood at 14.4 µg·h/mL. Further, the result in data set [8] was inactive. The same molecule yielded an MIC90 in data set [10] of 6.3 µM (≈ 1.83 µg/mL). The molecule also yielded an MIC70 in data set [11] of 0.16 µM (≈ 0.0465 µg/mL). Moreover, the clearance in data set [5] amounted to 3 mL/min/kg.
Regarding `CC(C)(C)c1ccc(Nc2nc(CC(=O)O)cs2)cc1`, the IC50 in [6] is above 100000 nM; in data set [7] it was above 100000 nM; in data set [1] it was 70 nM; in [9], 70 nM; in data set [12], 63000 nM; in data set [13] it was 9400 nM. In data set [3], this molecule gave a half-life of 1.1 h. In [4], the AUC/dose amounted to 24.1 µg·h/mL. Besides, the outcome in data set [8] was inactive. The same molecule came in with an MIC90 in data set [10] of 6.3 µM (≈ 1.83 µg/mL). In [11], this molecule registered an MIC70 of 0.16 µM (≈ 0.0465 µg/mL). The clearance in data set [5] is 4 mL/min/kg.
`CCCCc1ccc(Nc2nc(C(=O)O)cs2)cc1` came in with an IC50 in data set [1] above 20000 nM.
Take `Cc1csc(Nc2ccc(CCN(C)C)cc2)n1`: the IC50 in [1] is above 20000 nM.
As for `CCCCc1ccc(Nc2nc(CC(=O)O)cs2)cc1`, the IC50 in data set [6] stood at 17800 nM; in data set [7], 91000 nM; in data set [1] it was 150 nM; in data set [9] it was 150 nM; in data set [12], 56000 nM. The molecule also had a half-life in [3] of 3.1 h. The molecule further yielded an AUC/dose in data set [4] of 4.9 µg·h/mL. In data set [8], the result was inactive. This molecule also came in with an MIC90 in [10] of 7.8 µM (≈ 2.27 µg/mL). Besides, the MIC70 in [11] was determined as 0.16 µM (≈ 0.0465 µg/mL). This molecule yielded a clearance in data set [5] of 5 mL/min/kg.
Molecule `CCCCCCc1ccc(Nc2nc(C)cs2)cc1` returned an IC50 in [1] of 50 nM.
Take `CCCCc1ccc(Nc2nc(CC(=O)O)c(Cl)s2)cc1`: the IC50 in [6] was 5600 nM; in [7], above 100000 nM; in data set [1], 70 nM; in data set [9], 70 nM; in data set [12] it was 54000 nM; in data set [13], 6300 nM. The molecule further had a half-life in data set [3] of 1.1 h. The same molecule had an AUC/dose in data set [4] of 6 µg·h/mL. The result in data set [8] was inactive. In data set [10], this molecule came in with an MIC90 of 12.5 µM (≈ 4.06 µg/mL). This molecule came in with an MIC70 in [11] of 0.39 µM (≈ 0.127 µg/mL). The same molecule came in with a clearance in data set [5] of 5 mL/min/kg.
With `CCc1ccc(Nc2nc(C)cs2)cc1`, the IC50 in data set [1] came out at 120 nM. In addition, the remaining at 0.5 h, 1 µM in [2] was determined as 0%.
With `CO[C@H]1/C=C/O[C@@]2(C)Oc3c(C)c(O)c4c(O)c(c(/C=N/N5CCN(C)CC5)c(O)c4c3C2=O)NC(=O)/C(C)=C\C=C\[C@H](C)[C@H](O)[C@@H](C)[C@@H](O)[C@@H](C)[C@H](OC(C)=O)[C@@H]1C` [RIFAMPIN], the IC50 in data set [9] was found to be 30 nM. For the same molecule, the MIC70 in data set [11] was 0.08 µM (≈ 0.0658 µg/mL).
`Cc1csc(Nc2ccc(OCCO)cc2)n1`: in [1], inhibition was half-maximal at 3190 nM (IC50). For the same molecule, the remaining at 0.5 h, 1 µM in data set [2] was 73%.
On to `O=C(O)Cc1csc(Nc2ccc(OCCC(F)(F)F)cc2)n1`, for which, in data set [3], the half-life is 1.6 h. The molecule further came in with an AUC/dose in data set [4] of 15 µg·h/mL. Also, inhibition in data set [1] was half-maximal at 270 nM (IC50). The molecule further yielded a clearance in data set [5] of 1.5 mL/min/kg.
`Cc1ccc(Nc2nc(C)cs2)cc1` displayed an IC50 in data set [1] above 20000 nM.
In data set [1], `CCC(O)Cc1ccc(Nc2nc(C)cs2)cc1` (stereo not drawn) yielded an IC50 of 400 nM. For the same molecule, the remaining at 0.5 h, 1 µM in [2] was 1%.
Molecule `CCCCc1ccc(Nc2nc(C(C)C(=O)O)cs2)cc1` (stereo not drawn) had a half-life in data set [3] of 0.9 h. The AUC/dose in [4] was determined as 4.8 µg·h/mL. The molecule also displayed an IC50 in data set [1] of 140 nM. This molecule also returned a clearance in [5] of 4 mL/min/kg.
Regarding `CCC(C)c1ccc(Nc2nc(C)cs2)cc1` (stereo not drawn), the IC50 in [1] is below 40 nM. Also, the remaining at 0.5 h, 1 µM in data set [2] stood at 0%.
In the case of `Cc1csc(Nc2ccc(C(C)(C)C)cc2)n1`, the IC50 in data set [1] is below 40 nM. In addition, in data set [2], the remaining at 0.5 h, 1 µM was 0%.
In data set [1], `Cc1csc(Nc2ccc(COCC(F)(F)F)cc2)n1` registered an IC50 below 40 nM. The remaining at 0.5 h, 1 µM in data set [2] amounted to 1%.
`CCCCc1ccc(Nc2nc(C)cs2)cc1`: the IC50 is 12000 nM in data set [6]; 47000 nM in data set [7]; below 5 nM in data set [1]; 40 nM in data set [9]; above 100000 nM in [12]. Also, the outcome in data set [8] was inactive. In [10], the MIC90 was 7 µM (≈ 1.72 µg/mL). Moreover, the MIC70 in [11] worked out at 0.04 µM (≈ 0.00986 µg/mL). Further, the remaining at 0.5 h, 1 µM in [2] came out at 1%.
Regarding `CCCCCc1ccc(Nc2nc(C)cs2)cc1`, inhibition in data set [1] was half-maximal at 40 nM (IC50). The remaining at 0.5 h, 1 µM in data set [2] amounted to 3%.
Turning to `CCCCc1ccc(Nc2nc(CC(N)=O)cs2)cc1`, the half-inhibitory concentration (IC50) in data set [1] stood at 860 nM.
With `CCNCc1ccc(Nc2nc(C)cs2)cc1`, in data set [1], the IC50 is above 20000 nM. The remaining at 0.5 h, 1 µM in data set [2] came to 0%.
Molecule `CCCCc1ccc(Nc2nc(C(C)(C)C(=O)O)cs2)cc1` showed a half-life in [3] of 5 h. For the same molecule, the AUC/dose in [4] was determined as 1.4 µg·h/mL. Moreover, the IC50 in data set [1] was determined as 140 nM. The molecule further returned a clearance in [5] of 18 mL/min/kg.
